For assay [1], the system named is Mus musculus. As to the kind of experiment: Immunomodulatory activity in Pseudomonas aeruginosa M57-15 infected C57BL/6 mouse lung assessed as CD11b+c- cell expression level in lung digest at 0.16 g/kg, po measured after 14 days by flow cytometry (reference value: 21.97 +/- 3.51 %). The format is functional. Summed up: (§1)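 Oral gavage of 0.16 g/kg daily (2% methylcellulose vehicle) began 4 days before intratracheal bead infection (1 × 105 to 2 × 10^5 CFU). On days 3, 7 and 14, cells were taken from lavage (0.3 mM EDTA buffer) and from collagenase/DNase lung digest (1 h, 37°C). Cells were stained for CD11b, CD11c, Gr-1, CD4, CD80, MHC-II and MR, with more than 50,000 events acquired. Counts were gated percent × manual cell count.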
(In general: Flow cytometry measures light scatter and fluorescence of single cells or particles in a stream.)

Assay [2] concerns Pseudomonas aeruginosa. The assay is described as follows: Antibacterial activity against Pseudomonas aeruginosa M57-15 infected in C57BL/6 mouse assessed as increase of host survival time at 0.16 g/kg, po measured up to 14 days. In kind it is functional, organism-based. Summed up:
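For survival, mice received 1.3 × 10^6 CFU (1× LD50) intratracheally in agarose beads under isoflurane. Daily oral gavage of 0.16 g/kg in 2% methylcellulose, or vehicle, began 4 days before infection. Survival curves were compared by log-rank.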

Assay [3] relates to Mus musculus. As to the kind of experiment: Immunomodulatory activity in Pseudomonas aeruginosa M57-15 infected C57BL/6 mouse lung assessed as CD11b-c+ cell expression level in lung lavage fluid at 0.16 g/kg, po measured after 3 days by flow cytometry (reference value: 47.01 +/- 33.74 %). The format is functional. Summed up:
as §1

Assay [4] relates to Pseudomonas aeruginosa. The assay is described as follows: Antibacterial activity against Pseudomonas aeruginosa M57-15 infected in C57BL/6 mouse assessed as effect on host weight loss at 0.16 g/kg, po measured up to 14 days. The format is functional, organism-based. Summed up: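 Dosing was 0.16 g/kg daily by oral gavage in 2% methylcellulose, or vehicle, from 4 days before intratracheal bead infection (1 × 105 to 2 × 10^5 CFU). Body weight was followed over the study and compared with a sham-infected group. Groups had 3 to 6 mice, and each experiment was repeated at least three times.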

In assay [5] the test system is Mus musculus. The assay is described as follows: Immunomodulatory activity in Pseudomonas aeruginosa M57-15 infected C57BL/6 mouse lung assessed as CD11b+c+ cell expression level in lung digest at 0.16 g/kg, po measured after 14 days by flow cytometry (reference value: 6.6 +/- 1.86 %). The format is functional. Summed up: as §1
For assay [6], the system named is Mus musculus. The assay is described as follows: Immunomodulatory activity in Pseudomonas aeruginosa M57-15 infected C57BL/6 mouse lung assessed as up-regulation of CCR7 expression in CD11+ Gr1- cells in lung digest at 0.16 g/kg, po measured after 7 days by flow cytometry. The format is functional, organism-based. Summed up: as §1
The test system of assay [7] is Mus musculus. The assay is described as follows: Immunomodulatory activity in Pseudomonas aeruginosa M57-15 infected C57BL/6 mouse lung assessed as up-regulation of MHC2 expression in CD11+ Gr1- cells in lung digest at 0.16 g/kg, po measured after 7 days by flow cytometry. The format is functional, organism-based. Summed up:
as §1

Assay [8] relates to Mus musculus. The assay is described as follows: Immunomodulatory activity in Pseudomonas aeruginosa M57-15 infected C57BL/6 mouse lung assessed as decrease of IL-6 production in CD11b+ cells in lung lavage fluid at 0.16 g/kg, po measured after 7 days by flow cytometry. In kind it is functional, organism-based. Summed up:
(§2)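 The first 1-ml lavage wash was frozen at −80°C. Samples diluted 5-fold were incubated 3 h at room temperature with capture beads for a cytometric bead array (IL-12p70, CCL2, TNF-α, IL-10, IFN-γ, IL-6) plus a PE-conjugated detection antibody. Fluorescence was read by flow cytometry against standard curves. Mice had daily oral 0.16 g/kg from 4 days before intratracheal infection.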

For assay [9], the system named is Mus musculus. The assay is described as follows: Immunomodulatory activity in Pseudomonas aeruginosa M57-15 infected C57BL/6 mouse lung assessed as decrease of IL-12p70 production in CD11b+ cells in lung lavage fluid at 0.16 g/kg, po measured after 7 days by flow cytometry. The format is functional, organism-based. Summed up: as §2
Assay [10] relates to Mus musculus. As to the kind of experiment: Immunomodulatory activity in Pseudomonas aeruginosa M57-15 infected C57BL/6 mouse lung assessed as decrease of CCL2 production in CD11b+ cells in lung lavage fluid at 0.16 g/kg, po measured after 7 days by flow cytometry. The format is functional, organism-based. Summed up:
as §2

The test system of assay [11] is Mus musculus. The assay is described as follows: Immunomodulatory activity in Pseudomonas aeruginosa M57-15 infected C57BL/6 mouse lung assessed as CD11b+c+ cell expression level in lung lavage fluid at 0.16 g/kg, po measured after 14 days by flow cytometry (reference value: 5.42 +/- 5.34 %). In kind it is functional. Summed up: as §1
In assay [12] the test system is Mus musculus. As to the kind of experiment: Immunomodulatory activity in Pseudomonas aeruginosa M57-15 infected C57BL/6 mouse lung assessed as CD11b-c+ cell expression level in lung digest at 0.16 g/kg, po measured after 14 days by flow cytometry (reference value: 23.93 +/- 4.10 %). In kind it is functional. Summed up: as §1
Assay [13] concerns Mus musculus. As to the kind of experiment: Immunomodulatory activity in Pseudomonas aeruginosa M57-15 infected C57BL/6 mouse lung assessed as effect on CD11b+ cells infiltration in lung lavage fluid at 0.16 g/kg, po measured after 7 days by flow cytometry. The format is functional, organism-based. Summed up: as §1
Assay [14] has as its system Mus musculus. The assay is described as follows: Immunomodulatory activity in Pseudomonas aeruginosa M57-15 infected C57BL/6 mouse lung assessed as CD11b+c- cell expression level in lung digest at 0.16 g/kg, po measured after 3 days by flow cytometry (reference value: 25.42 +/- 10.57 %). The format is functional. Summed up:
as §1

Assay [15] relates to Mus musculus. As to the kind of experiment: Immunomodulatory activity in Pseudomonas aeruginosa M57-15 infected C57BL/6 mouse lung assessed as CD11b-c+ cell expression level in lung lavage fluid at 0.16 g/kg, po measured after 7 days by flow cytometry (reference value: 72.59 +/- 16.30 %). In kind it is functional. Summed up: as §1
Assay [16] relates to Mus musculus. The assay is described as follows: Immunomodulatory activity in Pseudomonas aeruginosa M57-15 infected C57BL/6 mouse lung assessed as decrease of IL-10 production in CD11b+ cells in lung digest at 0.16 g/kg, po measured after 7 days by flow cytometry. In kind it is functional, organism-based. Summed up:
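Lung digest cells (2 × 106) were stimulated for 4 h with 50 ng/ml PMA and 500 ng/ml ionomycin plus 10 μg/ml brefeldin A. They were surface-stained for CD11b/CD11c, fixed in 4% formalin, permeabilized with 0.05% saponin, Fc-blocked, and stained for intracellular TNF-α and IL-10 for flow cytometry. Mice were dosed at 0.16 g/kg by daily oral gavage from 4 days before infection.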

For assay [17], the system named is Pseudomonas aeruginosa. The assay is described as follows: Antibacterial activity against Pseudomonas aeruginosa M57-15 infected in C57BL/6 mouse assessed as effect on bacterial burden at 0.16 g/kg, po measured up to 14 days. The format is functional, organism-based. Summed up: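 Mice got 0.16 g/kg in 2% methylcellulose by daily oral gavage, starting 4 days before infection, or vehicle. Infection was intratracheal with bead-embedded bacteria, 1 × 105 to 2 × 10^5 CFU (about LD10). On days 0, 3, 7 and 14, aliquots of lung lavage and digest were plated on Pseudomonas selection agar and CFU counted manually after overnight growth.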

In assay [18] the test system is Mus musculus. The assay is described as follows: Immunomodulatory activity in Pseudomonas aeruginosa M57-15 infected C57BL/6 mouse lung assessed as CD11b+c+ cell expression level in lung digest at 0.16 g/kg, po measured after 3 days by flow cytometry (reference value: 8.63 +/- 0.53 %). In kind it is functional. Summed up:
as §1

In assay [19] the test system is Mus musculus. As to the kind of experiment: Immunomodulatory activity in Pseudomonas aeruginosa M57-15 infected C57BL/6 mouse lung assessed as increase of MHC2 expression in CD11b+ Gr1+ cells in alveolar space at 0.16 g/kg, po measured after 7 days by flow cytometry. In kind it is functional, organism-based. Summed up:
as §1

Activity calls are given as the source filed them. The rule behind the calls is not given here.

With `CC[C@H]1OC(=O)[C@H](C)[C@@H](O[C@H]2C[C@@](C)(OC)[C@@H](O)[C@H](C)O2)[C@H](C)[C@@H](O[C@@H]2O[C@H](C)C[C@H](N(C)C)[C@H]2O)[C@](C)(O)C[C@@H](C)CN(C)[C@H](C)[C@@H](O)[C@]1(C)O` [AZITHROMYCIN], the Activity is 15.55% in assay [1]; 34.84% in assay [3]; 4.31% in assay [5]; 5.25% in [11]; 18.18% in assay [12]; 14.42% in assay [14]. In addition, the values for the Activity in [15] and in [18] were 38.47% and 7.44%, respectively. Besides, the outcome in assay [2], in [4], in assay [9], in assay [16] and in assay [17] was inactive. Further, the result in assay [6], in assay [7], in [8], in [10], in assay [13] and in [19] was Active.

Values taken from ChEMBL document CHEMBL1687758, “Azithromycin alters macrophage phenotype and pulmonary compartmentalization during lung infection with Pseudomonas” (2010).
